Common to all, as to format: functional
For assay [1], the system named is Acinetobacter baumannii. Nature of the assay: Antibacterial activity against Acinetobacter baumannii ATCC 9955 assessed as inhibition of bacterial growth after 16 hrs by broth microdilution method. The gist of the method: (§1)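 MIC per CLSI broth microdilution. Strains streaked from glycerol stocks on blood agar, 16 h at 37 °C. Single colonies inoculated into cation-adjusted Mueller-Hinton broth (10 mg L–1 Mg2+, 25 mg L–1 Ca2+). Peptides serially diluted in this broth with 0.002% (v/v) final polysorbate-80 in polypropylene plates. Inoculum 5 × 10^5 CFU mL–1. Plates sealed, 16 h at 37 °C, growth scored visually. MIC in μg/mL, triplicates on two separate days.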

The test system of assay [2] is Acinetobacter baumannii. Nature of the assay: Antibacterial activity against Acinetobacter baumannii ATCC 17978 assessed as inhibition of bacterial growth after 16 hrs by broth microdilution method. The procedure, abridged:
as §1
For orientation: Broth dilution looks for growth in wells or tubes with falling amounts of substance.

For assay [3], the system named is Acinetobacter baumannii. Nature of the assay: Antibacterial activity against multidrug-resistant Acinetobacter baumannii assessed as inhibition of bacterial growth after 16 hrs by broth microdilution method. The procedure, abridged:
(§2)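 CLSI broth microdilution. Strains grown from glycerol stocks on blood agar 16 h at 37 °C; colonies used to inoculate CAMHB containing 10 mg L–1 Mg2+ and 25 mg L–1 Ca2+. Peptides dissolved in CAMHB with 0.002% (v/v) final polysorbate-80, serially diluted in polypropylene plates; inoculum 5 × 10^5 CFU mL–1. Sealed, 16 h at 37 °C, growth scored visually. MIC in μg/mL; three or more measurements on multiple days.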

For assay [4], the system named is Klebsiella pneumoniae. Nature of the assay: Antibacterial activity against Klebsiella pneumoniae ATCC 11228 assessed as inhibition of bacterial growth after 16 hrs by broth microdilution method. The procedure, abridged:
as §1

The subject of assay [5] is Klebsiella pneumoniae. Nature of the assay: Antibacterial activity against Klebsiella pneumoniae producing NDM1 assessed as inhibition of bacterial growth after 16 hrs by broth microdilution method. The procedure, abridged:
as §1

Assay [6] has as its system Pseudomonas aeruginosa. Nature of the assay: Antibacterial activity against Pseudomonas aeruginosa producing NDM1 assessed as inhibition of bacterial growth after 16 hrs by broth microdilution method. The procedure, abridged: as §2
For assay [7], the system named is Pseudomonas aeruginosa. Nature of the assay: Antibacterial activity against Pseudomonas aeruginosa M-120 assessed as inhibition of bacterial growth after 16 hrs by broth microdilution method. The procedure, abridged: as §1
Assay [8] relates to Escherichia coli. Nature of the assay: Antibacterial activity against Escherichia coli producing NDM1 assessed as inhibition of bacterial growth after 16 hrs by broth microdilution method. The gist of the method:
as §2

For assay [9], the system named is Escherichia coli. Nature of the assay: Antibacterial activity against Escherichia coli producing MCR2 assessed as inhibition of bacterial growth after 16 hrs by broth microdilution method. The procedure, abridged: as §1
In assay [10] the test system is Escherichia coli. Nature of the assay: Antibacterial activity against Escherichia coli producing MCR3 assessed as inhibition of bacterial growth after 16 hrs by broth microdilution method. The gist of the method: as §1
The next assay relates to Staphylococcus aureus. Nature of the assay: Antibacterial activity against methicillin resistant Staphylococcus aureus USA300 by measuring MIC after 16 hrs by broth microdilution method. The gist of the method:
as §2

The subject of assay [11] is Pseudomonas aeruginosa. Nature of the assay: Antibacterial activity against Pseudomonas aeruginosa ATCC 27853 assessed as inhibition of bacterial growth after 16 hrs by broth microdilution method. The gist of the method:
as §1

Assay [12] has as its system Pseudomonas aeruginosa. Nature of the assay: Antibacterial activity against Pseudomonas aeruginosa NRZ 08418 producing NDM1 assessed as inhibition of bacterial growth after 16 hrs by broth microdilution method. The gist of the method:
as §1

The test system of assay [13] is Escherichia coli. Nature of the assay: Antibacterial activity against Escherichia coli ATCC 35218 assessed as inhibition of bacterial growth after 16 hrs by broth microdilution method. The gist of the method: as §1
For assay [14], the system named is Escherichia coli. Nature of the assay: Antibacterial activity against Escherichia coli producing MCR1 assessed as inhibition of bacterial growth after 16 hrs by broth microdilution method. The procedure, abridged:
as §1

Assay [15] deals with Acinetobacter baumannii. Nature of the assay: Antibacterial activity against Acinetobacter baumannii NRZ 00687 producing NDM2 assessed as inhibition of bacterial growth after 16 hrs by broth microdilution method. The gist of the method: as §1

The structures appear in SMILES notation. In brackets after ≈: the same amount, converted by molar mass. Bridge positions count the residues as written; N and C are the ends. Square brackets hold non-standard residues; d marks the D form. Peptide text beside a SMILES is read from it. I, II: the chains in the order shown. Tle = CC(C)(C)[C@H](N)C(=O)O; dDab = NCC[C@@H](N)C(=O)O; hSer = N[C@@H](CCO)C(=O)O; Dab = NCC[C@H](N)C(=O)O

What is called MIC is the lowest concentration found to suppress growth. Turning to `CC(C)C[C@@H]1NC(=O)[C@@H](Cc2ccccc2)NC(=O)[C@H](CCN)NC(=O)[C@@H](NC(=O)[C@H](CCN)NC(=O)[C@@H](NC(=O)[C@H](CCN)NC(=O)CC[C@@H]2NC(=O)[C@H](CCN)NC(=O)[C@H](Cc3ccc(O)cc3)NC(=O)[C@H]([C@@H](C)O)NC(=O)[C@H](C(C)C)NC(=O)[C@@H]3CCCN3C(=O)[C@@H](C)NC(=O)[C@H](CO)NC(=O)[C@H](C)NC(=O)[C@H](C(C)(C)C)NC(=O)[C@H](CCO)NC(=O)[C@H](Cc3c[nH]c4ccccc34)NC(=O)[C@H](CCO)NC(=O)[C@@H](CCN)NC2=O)[C@@H](C)O)CCNC(=O)[C@H]([C@@H](C)O)NC(=O)[C@H](CCN)NC(=O)[C@H](CCN)NC1=O` (I: cyclo([dDab][hSer]W[hSer][Tle]AS[dA]PVTY[Dab]E) / II: [Dab]T[Dab][Dab][Dab][dF]L[Dab][Dab]T; amide I:14-II:N; lactam II:4-II:C), the MIC in the assay on Acinetobacter baumannii [1] amounted to 0.2 µg/mL (≈ 0.0779 µM); in the assay with Acinetobacter baumannii [2] it was 0.4 µg/mL (≈ 0.156 µM); in the assay with Acinetobacter baumannii [3], 0.4 µg/mL (≈ 0.156 µM); with Klebsiella pneumoniae [4] it was 0.2 µg/mL (≈ 0.0779 µM); with Klebsiella pneumoniae [5] it was 0.4 µg/mL (≈ 0.156 µM); in the assay with Pseudomonas aeruginosa [6], 0.8 µg/mL (≈ 0.312 µM). For the same compound, the MIC in the assay with Pseudomonas aeruginosa [7] was 1.6 µg/mL (≈ 0.624 µM); in the assay with Escherichia coli [8], 0.1 µg/mL (≈ 0.039 µM); in the assay with Escherichia coli [9] it was 0.4 µg/mL (≈ 0.156 µM); in the assay with Escherichia coli [10], 0.4 µg/mL (≈ 0.156 µM); against Staphylococcus aureus it was greater than 6.4 µg/mL.

`CC[C@H](C)CCCCC(=O)N[C@@H](CCN)C(=O)N[C@H](C(=O)N[C@@H](CCN)C(=O)N[C@H]1CCNC(=O)[C@H]([C@@H](C)O)NC(=O)[C@H](CCN)NC(=O)[C@H](CCN)NC(=O)[C@H](CC(C)C)NC(=O)[C@@H](CC(C)C)NC(=O)[C@H](CCN)NC1=O)[C@@H](C)O`: the MIC was 0.4 µg/mL (≈ 0.342 µM) in the assay with Acinetobacter baumannii [1]; 0.4 µg/mL (≈ 0.342 µM) in the assay on Acinetobacter baumannii [2]; 0.4 µg/mL (≈ 0.342 µM) with Acinetobacter baumannii [3]; 0.1 µg/mL (≈ 0.0855 µM) in the assay with Klebsiella pneumoniae [4]; 1.6 µg/mL (≈ 1.37 µM) with Klebsiella pneumoniae [5]; 1.6 µg/mL (≈ 1.37 µM) with Pseudomonas aeruginosa [11]. In addition, the MIC in the assay on Pseudomonas aeruginosa [12] is 0.8 µg/mL (≈ 0.684 µM); in the assay on Pseudomonas aeruginosa [6] it was 0.4 µg/mL (≈ 0.342 µM); in the assay with Pseudomonas aeruginosa [7] it was 0.8 µg/mL (≈ 0.684 µM); in the assay on Escherichia coli [13], 0.1 µg/mL (≈ 0.0855 µM); with Escherichia coli [8] it was 0.1 µg/mL (≈ 0.0855 µM); with Escherichia coli [14] it was 3.2 µg/mL (≈ 2.74 µM). The MIC in the assay with Escherichia coli [9] was greater than 6.4 µg/mL; in the assay on Escherichia coli [10], 3.2 µg/mL (≈ 2.74 µM); in the assay with Staphylococcus aureus it was greater than 6.4 µg/mL; in the assay with Acinetobacter baumannii [15] it was 0.2 µg/mL (≈ 0.171 µM).

For the origin of these results see ChEMBL document CHEMBL5030522, “A Convenient Chemoenzymatic Preparation of Chimeric Macrocyclic Peptide Antibiotics with Potent Activity against Gram-Negative Pathogens” (2021).
